Screening results from PubChem BioAssay.
UPR CHOP act: activators of apoptotic CHOP UPR arm, primary screen, cell-based, CHO-CHOP luciferase reporter, luminescence, uHTS | UPR activation; percent of tunicamycin response over DMSO baseline | activation, % at 10 µM | hit rate 0.34% among 330,000;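 active = at 10 µM dose, activation of 40% or more, normalized to positive control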
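Evaluation: % reporter activation, DMSO baseline versus tunicamycin full activation; System: CHO-CHOP luciferase reporter cell line; Input: 500 cells/well; Incubation: 6 h compound treatment, 37 °C; Measured by: Steady-Glo luciferase luminescence; Dosing: one dose, 10 µM in 0.5% DMSO; Buffer or medium: F12 medium, 10% FBS; Benchmarks: positive tunicamycin 10 µg/mL, negative DMSO alone.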
XBP1 UPR activ: activators of adaptive XBP1 UPR arm, primary screen, cell-based, CHO-XBP1 luciferase reporter, luminescence, uHTS. IRE1-XBP1 UPR activation; percent of tunicamycin response, DMSO as zero. activation, % at 20 µM. hit rate 0.33% among 330,000. AID 463104, 2010;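 active = versus positive control, 20 µM dose yields 30% or more activation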
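Material: IRE1-XBP1 luciferase reporter CHO line / Quantity: one thousand reporter cells per well / Buffer or medium: F12 with 10% serum / Compound: 20 µM single concentration, DMSO 1% / Times: 6 h treatment, 37 °C / Detection: Steady-Glo luciferase glow luminescence, 10 min after reagent addition / Benchmarks: tunicamycin high, DMSO low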
Mdm2 ligase inh: MDM2-luciferase reporter signal enhancers, primary screen, MDM2 E3 ligase inhibitor project, cell-based, luminescence, 1536-well. cell-based MDM2 ubiquitination luciferase reporter, 2 h; 0 = plate control, 100 = twice control, blank-subtracted. signal enhancement, % at 5 µM. hit rate 0.11% among 210,000. E3 ubiquitin-protein ligase Mdm2 (Homo sapiens), Q00987;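 active = signal enhancement of 30% or more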;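 also: luminescence tracks abundance of the self-degrading MDM2-luciferase fusion protein; higher signal means inhibition of MDM2 E3 ligase activity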
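Assay system: stable mammalian line carrying autodegrading MDM2–luciferase fusion reporter; amount: 2000 cells seeded into each well; buffer or medium: DMEM; benchmarks: plate control and blank wells; signal: luciferase luminescence; timing: 2 h compound exposure at 37 °C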
Dynein cargo inh: inhibitors of GR-EGFP nuclear translocation, primary screen, dynein cargo transport inhibitor project, imaging, high-content, 3617.4 mouse cells; hit rate 0.47% among 220,000; z-score, hits read low; test concentration mostly 20 µM; stimulated with dexamethasone, 1 µM; active compounds read low;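 active = plate z-score of nuclear minus cytoplasmic receptor signal below a set negative limit, without overly bright fluorescence or cell loss, cut at about -3.5 in these data, passing the limit was not always enough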;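 also: z-score of nuclear minus cytoplasmic ring GR-EGFP intensity difference per well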
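Medium: Induction medium lacking tetracycline, stripped serum | Probe or stimulus: 1.0 µM final dexamethasone stimulus | Schedule: 48 h induction, then 1 h compound, then 30 min agonist, 37 °C | Signal: Automated 10x imaging of fixed Hoechst-stained cells | Evaluation: Per-cell GR-EGFP intensity, nucleus versus surrounding cytoplasmic ring, well-averaged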
B2AR ag: beta2AR agonists driving receptor internalization, primary screen, cell-based, FAP fluorogen, flow cytometry. Beta-2 adrenergic receptor (Homo sapiens), P07550. Am2.2-beta2AR cells. response, % (test concentration not listed). hit rate 0.43% among 340,000. AID 504454, 2011;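 active = response above a set limit, near 3 SD of response in nonfluorescent compounds, cut at about 42% in these data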
Mdm2 MdmX PPI: inhibitors of human Mdm2-MdmX association, primary screen, cell-based, luminescence, split luciferase, SaOS-2, uHTS; Protein Mdm4 (Homo sapiens) + E3 ubiquitin-protein ligase Mdm2 (Homo sapiens), …; SaOS-2 split-luciferase Mdm2/MdmX complementation; inhibition, % at 8 µM; hit rate 3% among 330,000;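 active = inhibition of at least 50% at 8 µM in the primary screen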
Mdm2-MdmX conf: Mdm2-MdmX complex disruptors, retested hits, confirmation, luminescence, single concentration. hit rate 55% among 10,000. shares compounds with Mdm2 MdmX PPI. inhibition, % at 8 µM. Mdm2-MdmX binding, luminescent assay. AID 489028, 2010; in the data active = inhibition above about 40%
FLuc counter: full-length luciferase signal inhibition, confirmation, counter-screen for Mdm2/MdmX interaction inhibitor project, cell-based, single concentration, SaOS-2. shares compounds with Mdm2 MdmX PPI. SaOS-2 full-length luciferase counterscreen, luminescence. inhibition, % at 8 µM. hit rate 77% among 6,200. AID 504607, 2011;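 active = mean inhibition at 8 µM reaching about 37%, which flags the compound as non-specific, limit read from the data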;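 also: p53-null SaOS-2 cells with luciferase driven by a doxycycline-inducible promoter; compound on cells about two nights before reading with doxycycline added after day one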
Hits are given with their value; . = inactive; / = not tested or not shown. In the library only some 3.7% were active in any assay of this set; here they are far more common.

SMILES | UPR CHOP act | XBP1 UPR activ | Mdm2 ligase inh | Dynein cargo inh | B2AR ag | Mdm2 MdmX PPI | Mdm2-MdmX conf | FLuc counter
Cc1cc(-n2c(C)cc(C(=O)CN3C(=O)C(=O)N(C)C3=O)c2C)no1 | . | . | / | / | . | . | / | /
Cc1cc(C)n(-c2nc(SCCN(C)C)c3c4c(sc3n2)CCCC4)n1 | . | . | . | . | . | 92.2 | 60.3 | 71.9
COc1ccccc1NC(=O)CSc1nc2c(sc3ccccc32)c(=O)n1CCN(C)C | . | . | . | . | . | . | / | /
Cc1cc(C)cc(Oc2ccccc2CO)c1 | / | / | . | . | / | / | / | /
COc1ccc(OC)c(C2CC(=O)c3c([nH]c(C(=O)OC(C)C)c3C)C2)c1 (centres undefined) | . | . | . | . | . | 51.8 | 44.2 | 83.2
CC(C)(C)C1=CC(O)(c2ccccc2)C=C(C(C)(C)C)C1=O | . | . | / | / | . | . | / | /
Cc1ccc(S(=O)(=O)Nc2ccc(O)c3ccccc23)c(C)c1 | / | / | / | / | . | / | / | /
CCOC(=O)C1=CN(Cc2ccco2)S(=O)(=O)NC1c1ccc(C(F)(F)F)cc1 (centres undefined) | . | . | / | / | . | . | / | /
N/C(=N\OC(=O)c1ccc(Cl)cc1)c1ccc(Cl)cc1 | . | . | . | / | . | . | / | /
O=c1c2ccccc2sn1-c1ccc(F)cc1 | . | . | / | / | . | 51 | . | /
COc1ccc(N2CCN(CCNC(=O)c3ccc4c(c3)[nH]c(=S)n3c5ccccc5nc43)CC2)cc1 | . | . | . | . | . | 87 | 76 | 55
CC(Oc1cccc(Cl)c1)C(=O)Nc1nc(-c2ccccn2)cs1 (centres undefined) | . | . | / | / | . | 68.0 | 76.9 | 44.0
CSCSC1=C(C#N)C(c2ccc(Cl)cc2)C(C(C)=O)=C(C)N1 (centres undefined) | . | . | . | . | / | . | / | /
COc1cc(C(=O)N2CCN(C(=O)c3ccco3)CC2)cc(OC)c1OC | . | . | . | . | . | . | / | /
O=C(NC1CCCCC1)C(c1cccnc1)N(C(=O)CCl)c1ccccc1Cl (centres undefined) | . | . | . | . | . | 95 | 99 | 59
Cc1ccc(C)c(Oc2ncnc(N)c2[N+](=O)[O-])c1 | . | . | . | . | . | . | / | /
COc1ccc(Cc2nc(C)cc(Cl)n2)cc1[N+](=O)[O-] | . | . | / | / | . | . | / | /
CCCCCCC(=O)N1C/C=C\C(c2ccc(OC)cc2)N(Cc2ccc(F)cc2)C(=O)[C@H]1Cc1ccccc1 (some centres undefined) | . | . | . | . | / | 71.5 | . | 62.1
C[C@@H]1CN([C@@H](C)CO)C(=O)c2cccc(NS(C)(=O)=O)c2O[C@H]1CN(C)CC1CCCCC1 | . | . | / | / | . | . | / | /
COCCN(Cc1cc2cc(C)ccc2n2nnnc12)C(=S)Nc1ccccc1C | . | . | . | . | . | 51 | . | /
COc1ccc(C)cc1N(CC(=O)NCCN1CCOCC1)S(=O)(=O)c1ccccc1 | . | . | / | / | . | . | / | /
COC(=O)c1ccc(COc2ccccc2/C=C(\C#N)C(=O)Nc2ccccc2C)cc1 | . | . | . | . | . | . | / | /
Cc1cnc(NC(=O)COc2cccc3c2OC(C)(C)C3)s1 | . | . | . | . | . | 77.4 | 68.2 | 42.5
CN(c1ccccc1)c1ccc(/C=C(\C#N)c2nnc3n2CCCCC3)cc1[N+](=O)[O-] | . | . | . | . | . | 66 | . | /
Cc1cccc(Nc2nnc(SCC(=O)NC(=O)Nc3ccc4c(c3)OCCO4)s2)c1 | . | . | . | . | . | 91 | . | /
CC1CCN(C(=O)CCN2C(=O)/C(=C/c3cccs3)SC2=S)CC1 | . | . | / | / | . | 83 | 46 | .
